Assay type in all cases: functional, cell-based
For one test, the system named is L1210. As to the kind of experiment: Cytostatic activity against mouse L1210 cells after 2 days by coulter ZI particle counting analysis. Conditions: L1210, 48 h. Put shortly:
(§1)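 Cells seeded in 96-well plates and grown with or without serial dilutions of compound, 2 days for L1210 and 3 days for CEM and HeLa. IC50 taken as concentration inhibiting cell proliferation by 50%.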

For another test, the system named is CCRF-CEM. Briefly: Cytostatic activity against human CEM cells after 3 days by coulter ZI particle counting analysis. As to conditions: 72 h. Put shortly: as §1
A further test has as its system HeLa. Briefly: Cytostatic activity against human HeLa cells after 3 days by coulter ZI particle counting analysis. As to conditions: 72 h. Put shortly:
as §1

The values below come from ChEMBL document CHEMBL3085765, “The synthesis, antiviral, cytostatic and cytotoxic evaluation of a new series of acyclonucleotide analogues with a 1,2,3-triazole linker” (Eur J Med Chem, 2013).

As usually defined, the IC50 is the point on the concentration scale where inhibition reaches its midpoint. Take `Cc1cn(Cc2cn(CCCCP(=O)(O)O)nn2)c(=O)[nH]c1=O`: the IC50 in the test with L1210, in the test with CCRF-CEM and in the test with HeLa was over 200 µM in each case.

Take `CCOP(=O)(CCCCn1cc(Cn2cnc3cc(C)c(C)cc32)nn1)OCC`: the IC50 with L1210 was over 200 µM; in the test on CCRF-CEM, 24.7 µM; in the test on HeLa, 172 µM.

As for `Nc1ncnc2c1ncn2Cc1cn(CCCCP(=O)(O)O)nn1`, the IC50 in the test on L1210, with CCRF-CEM and with HeLa was over 200 µM throughout.

For the compound `O=c1ccn(Cc2cn(CCCCP(=O)(O)O)nn2)c(=O)[nH]1`, the IC50 with L1210, in the test on CCRF-CEM and in the test on HeLa was over 200 µM in each case.

For the compound `Cn1c(=O)c2c(ncn2Cc2cn(CC(O)P(=O)(O)O)nn2)n(C)c1=O` (centres undefined), the IC50 with L1210, in the test on CCRF-CEM and in the test on HeLa was over 200 µM in each case.

Consider `CCOP(=O)(OCC)C(O)CCn1cc(Cn2ccc(=O)[nH]c2=O)nn1` (centres undefined), for which the IC50 with L1210, with CCRF-CEM and in the test with HeLa was over 200 µM throughout.

Consider `CCOP(=O)(OCC)C(O)CCn1cc(Cn2ccc(NC(C)=O)nc2=O)nn1` (centres undefined), for which the IC50 with L1210, in the test on CCRF-CEM and in the test on HeLa was over 200 µM each time.

Take `CCOP(=O)(OCC)C(O)CCn1cc(Cn2c(=O)n(C(=O)c3ccccc3)c(=O)c3ccccc32)nn1` (centres undefined): the half-inhibitory concentration (IC50) was over 200 µM in the test on L1210, 70 µM with CCRF-CEM and over 200 µM in the test with HeLa.

Consider `CCOP(=O)(OCC)C(O)CCn1cc(Cn2ncc(=O)[nH]c2=O)nn1` (centres undefined), for which the IC50 in the test on L1210, in the test with CCRF-CEM and in the test with HeLa was over 200 µM throughout.

Consider `CCOP(=O)(OCC)C(O)CCn1cc(Cn2c(Cl)nc3c2c(=O)n(C)c(=O)n3C)nn1` (centres undefined), for which the IC50 in the test on L1210, in the test on CCRF-CEM and in the test on HeLa was over 200 µM in each case.

Turning to `CCOP(=O)(OCC)C(O)CCn1cc(Cn2c(=O)c3c(ncn3C)n(C)c2=O)nn1` (centres undefined), the IC50 in the test on L1210, in the test on CCRF-CEM and in the test on HeLa was over 200 µM throughout.

As for `CCOP(=O)(OCC)C(O)CCn1cc(Cn2cnc3c2c(=O)n(C)c(=O)n3C)nn1` (centres undefined), the 50% inhibitory concentration (IC50) in the test on L1210, in the test with CCRF-CEM and with HeLa was over 200 µM in each case.

Take `CCOP(=O)(OCC)C(O)CCn1cc(Cn2cnc3cc(C)c(C)cc32)nn1` (centres undefined): the IC50 in the test with L1210 was over 200 µM; in the test on CCRF-CEM, 163 µM; in the test on HeLa it was over 200 µM.

Regarding `CCOP(=O)(OCC)C(O)CCn1cc(Cn2cc(C(C)=O)c3ccccc32)nn1` (centres undefined), the half-maximal inhibitory concentration (IC50) in the test with L1210 is 124 µM; in the test with CCRF-CEM it was 100 µM; in the test on HeLa, over 200 µM.

`CCOP(=O)(OCC)C(O)CCn1cc(Cn2ccccc2=O)nn1` (centres undefined): the concentration for half-maximal inhibition (IC50) in the test with L1210, with CCRF-CEM and with HeLa was over 200 µM throughout.

Consider `O=C(c1ccccc1)n1c(=O)c2ccccc2n(Cc2cn(CCCP(=O)(O)O)nn2)c1=O`, for which the half-inhibitory concentration (IC50) with L1210, in the test with CCRF-CEM and in the test with HeLa was over 200 µM each time.

Consider `Cn1c(=O)c2c(nc(Cl)n2Cc2cn(CCCP(=O)(O)O)nn2)n(C)c1=O`, for which the half-inhibitory concentration (IC50) with L1210, with CCRF-CEM and in the test with HeLa was over 200 µM throughout.

As to `Cc1cc2ncn(Cc3cn(CCCP(=O)(O)O)nn3)c2cc1C`, the IC50 in the test on L1210, with CCRF-CEM and in the test on HeLa was over 200 µM in each case.

Turning to `O=C(c1ccccc1)n1c(=O)ccn(Cc2cn(CCCP(=O)(O)O)nn2)c1=O`, the IC50 with L1210, with CCRF-CEM and in the test with HeLa was over 200 µM each time.

Turning to `CCOP(=O)(CCCCn1cc(Cn2ccccc2=O)nn1)OCC`, the IC50 with L1210, in the test on CCRF-CEM and with HeLa was over 200 µM throughout.

With `CCOP(=O)(OCC)C(O)Cn1cc(Cn2c(=O)n(C(=O)c3ccccc3)c(=O)c3ccccc32)nn1` (centres undefined), the values for the half-maximal inhibitory concentration (IC50) with L1210, in the test with CCRF-CEM and with HeLa were over 200 µM, at least 77 µM and over 200 µM, respectively.

In the case of `CCOP(=O)(OCC)C(O)Cn1cc(Cn2ncc(=O)[nH]c2=O)nn1` (centres undefined), the IC50 with L1210, in the test on CCRF-CEM and in the test on HeLa was over 200 µM throughout.

Take `CCOP(=O)(OCC)C(O)Cn1cc(Cn2c(Cl)nc3c2c(=O)n(C)c(=O)n3C)nn1` (centres undefined): the half-maximal inhibitory concentration (IC50) with L1210, in the test on CCRF-CEM and in the test with HeLa was over 200 µM throughout.

On to `CCOP(=O)(OCC)C(O)Cn1cc(Cn2c(=O)c3c(ncn3C)n(C)c2=O)nn1` (centres undefined), for which the IC50 in the test with L1210, in the test with CCRF-CEM and in the test with HeLa was over 200 µM each time.

Take `CCOP(=O)(OCC)C(O)Cn1cc(Cn2cnc3c2c(=O)n(C)c(=O)n3C)nn1` (centres undefined): the half-inhibitory concentration (IC50) with L1210, in the test on CCRF-CEM and in the test with HeLa was over 200 µM in each case.

Turning to `CCOP(=O)(OCC)C(O)Cn1cc(Cn2cnc3cc(C)c(C)cc32)nn1` (centres undefined), the 50% inhibitory concentration (IC50) in the test on L1210, in the test on CCRF-CEM and with HeLa was over 200 µM each time.

As for `CCOP(=O)(OCC)C(O)Cn1cc(Cn2cc(C(C)=O)c3ccccc32)nn1` (centres undefined), the IC50 with L1210 was over 200 µM; with CCRF-CEM, 21 µM; in the test on HeLa, over 200 µM.

As to `CCOP(=O)(OCC)C(O)Cn1cc(Cn2ccccc2=O)nn1` (centres undefined), the half-maximal inhibitory concentration (IC50) in the test with L1210, in the test on CCRF-CEM and with HeLa was over 200 µM in each case.

`CCOP(=O)(CC(O)Cn1cc(Cn2c(=O)n(C(=O)c3ccccc3)c(=O)c3ccccc32)nn1)OCC` (centres undefined): the half-inhibitory concentration (IC50) was over 200 µM with L1210, 72 µM in the test on CCRF-CEM and over 200 µM with HeLa.

On to `CCOP(=O)(CC(O)Cn1cc(Cn2ncc(=O)[nH]c2=O)nn1)OCC` (centres undefined), for which the IC50 in the test on L1210, with CCRF-CEM and with HeLa was over 200 µM throughout.

On to `CCOP(=O)(CC(O)Cn1cc(Cn2c(Cl)nc3c2c(=O)n(C)c(=O)n3C)nn1)OCC` (centres undefined), for which the IC50 in the test with L1210, in the test with CCRF-CEM and in the test on HeLa was over 200 µM in each case.

In the case of `CCOP(=O)(CC(O)Cn1cc(Cn2c(=O)c3c(ncn3C)n(C)c2=O)nn1)OCC` (centres undefined), the IC50 in the test with L1210, with CCRF-CEM and in the test with HeLa was over 200 µM in each case.

Turning to `CCOP(=O)(CC(O)Cn1cc(Cn2cnc3c2c(=O)n(C)c(=O)n3C)nn1)OCC` (centres undefined), the IC50 with L1210, with CCRF-CEM and in the test on HeLa was over 200 µM in each case.

As for `CCOP(=O)(CC(O)Cn1cc(Cn2cnc3cc(C)c(C)cc32)nn1)OCC` (centres undefined), the IC50 in the test on L1210 was over 200 µM; in the test on CCRF-CEM it was 78 µM; in the test with HeLa, at least 150 µM.

Regarding `CCOP(=O)(CC(O)Cn1cc(Cn2cc(C(C)=O)c3ccccc32)nn1)OCC` (centres undefined), the IC50 was over 200 µM with L1210, 43 µM with CCRF-CEM and 97 µM with HeLa.

Regarding `CCOP(=O)(CC(O)Cn1cc(Cn2ccccc2=O)nn1)OCC` (centres undefined), the IC50 in the test with L1210, in the test on CCRF-CEM and in the test with HeLa was over 200 µM throughout.

Regarding `CCOP(=O)(OCC)C(O)CCn1cc(Cn2cc(C)c(=O)[nH]c2=O)nn1` (centres undefined), the 50% inhibitory concentration (IC50) in the test with L1210, in the test with CCRF-CEM and in the test on HeLa was over 200 µM throughout.

For `CCOP(=O)(CCCn1cc(Cn2ncc(=O)[nH]c2=O)nn1)OCC`, the IC50 in the test on L1210, in the test on CCRF-CEM and in the test with HeLa was over 200 µM throughout.

`CCOP(=O)(CCCn1cc(Cn2c(Cl)nc3c2c(=O)n(C)c(=O)n3C)nn1)OCC`: the half-maximal inhibitory concentration (IC50) with L1210, with CCRF-CEM and in the test with HeLa was over 200 µM throughout.

On to `CCOP(=O)(CCCn1cc(Cn2c(=O)c3c(ncn3C)n(C)c2=O)nn1)OCC`, for which the 50% inhibitory concentration (IC50) in the test with L1210, with CCRF-CEM and in the test with HeLa was over 200 µM each time.

With `CCOP(=O)(CCCn1cc(Cn2cnc3c2c(=O)n(C)c(=O)n3C)nn1)OCC`, the IC50 with L1210, with CCRF-CEM and in the test with HeLa was over 200 µM each time.

Turning to `CCOP(=O)(CCCn1cc(Cn2cnc3cc(C)c(C)cc32)nn1)OCC`, the half-inhibitory concentration (IC50) in the test on L1210 amounted to 189 µM; in the test with CCRF-CEM, 14 µM; with HeLa, 101 µM.

For `CCOP(=O)(CCCn1cc(Cn2cc(C(C)=O)c3ccccc32)nn1)OCC`, the IC50 was 164 µM in the test with L1210, 4.54 µM in the test on CCRF-CEM and 19 µM in the test with HeLa.

With `CCOP(=O)(CCCn1cc(Cn2ccccc2=O)nn1)OCC`, the IC50 in the test on L1210, with CCRF-CEM and in the test on HeLa was over 200 µM throughout.

For `CCOP(=O)(CCCCn1cc(Cn2cnc3c(N)ncnc32)nn1)OCC`, the IC50 in the test with L1210, in the test on CCRF-CEM and in the test with HeLa was over 200 µM in each case.

`CCOP(=O)(CCCCn1cc(Cn2cc(C)c(=O)[nH]c2=O)nn1)OCC`: the 50% inhibitory concentration (IC50) in the test with L1210, with CCRF-CEM and with HeLa was over 200 µM throughout.

For `CCOP(=O)(CCCCn1cc(Cn2ccc(=O)[nH]c2=O)nn1)OCC`, the IC50 with L1210, with CCRF-CEM and in the test on HeLa was over 200 µM in each case.

In the case of `CCOP(=O)(CCCCn1cc(Cn2ccc(NC(C)=O)nc2=O)nn1)OCC`, the half-inhibitory concentration (IC50) in the test with L1210, in the test on CCRF-CEM and in the test with HeLa was over 200 µM in each case.

Consider `CCOP(=O)(CCCCn1cc(Cn2ncc(=O)[nH]c2=O)nn1)OCC`, for which the IC50 with L1210, in the test with CCRF-CEM and in the test on HeLa was over 200 µM in each case.

With `CCOP(=O)(CCCCn1cc(Cn2c(Cl)nc3c2c(=O)n(C)c(=O)n3C)nn1)OCC`, the IC50 with L1210, with CCRF-CEM and with HeLa was over 200 µM each time.

Take `CCOP(=O)(CCCCn1cc(Cn2c(=O)c3c(ncn3C)n(C)c2=O)nn1)OCC`: the half-maximal inhibitory concentration (IC50) with L1210, with CCRF-CEM and in the test with HeLa was over 200 µM throughout.

With `CCOP(=O)(CCCCn1cc(Cn2cnc3c2c(=O)n(C)c(=O)n3C)nn1)OCC`, the half-inhibitory concentration (IC50) in the test on L1210, with CCRF-CEM and in the test with HeLa was over 200 µM each time.

For the compound `CCOP(=O)(CCCCn1cc(Cn2cc(C(C)=O)c3ccccc32)nn1)OCC`, the IC50 in the test with L1210 was 200 µM; in the test on CCRF-CEM, 12 µM; with HeLa it was over 200 µM.
